In test [1] the test system is Yersinia pseudotuberculosis. Put plainly: Effect on T3S in Yersinia pseudotuberculosis 3 pIB29 assessed as inhibition of light emission at 20 uM by luciferase reporter gene assay. A digest of the protocol:
(§1)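 YPIII pIB29 (yopE-luxAB) reporter strain grown overnight at ambient temperature in BHI with 5 mM EGTA and 20 mM MgCl2 to deplete calcium. Culture adjusted to OD600 0.15-0.25 and added to compounds in DMSO (final ≤1%). Incubated 1 h at ambient temperature with shaking, then 2 h at 37 °C. Decanal substrate added and luminescence read at once. Triplicates; repeated on ≥2 occasions.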
(In general: In a reporter assay the amount or activity of a reporter protein is the signal.)

Test [2] deals with Yersinia pseudotuberculosis. The experiment in a line: Effect on T3S in Yersinia pseudotuberculosis 3 pIB29 assessed as inhibition of light emission at 50 uM by luciferase reporter gene assay. In short, it runs like this:
as §1

The subject of test [3] is Yersinia pseudotuberculosis. The experiment in a line: Effect on T3S in Yersinia pseudotuberculosis 3 pIB29 assessed as inhibition of light emission at 10 uM by luciferase reporter gene assay. In short, it runs like this: as §1
In test [4] the test system is Yersinia pseudotuberculosis. The experiment in a line: Effect on T3S in Yersinia pseudotuberculosis 3 pIB29 assessed as inhibition of light emission at 100 uM by luciferase reporter gene assay. In short, it runs like this: as §1
Test [5] has as its system Yersinia pseudotuberculosis. Put plainly: Effect on T3S in Yersinia pseudotuberculosis 3 pIB29 assessed as inhibition of light emission at 2 uM by luciferase reporter gene assay. In short, it runs like this: as §1
Test [6] concerns Yersinia pseudotuberculosis. The experiment in a line: Effect on T3S in Yersinia pseudotuberculosis 3 pIB29 assessed as inhibition of light emission at 0.5 uM by luciferase reporter gene assay. A digest of the protocol:
as §1

Test [7] concerns Yersinia pseudotuberculosis. The experiment in a line: Effect on T3S in Yersinia pseudotuberculosis 3 pIB29 assessed as inhibition of light emission at 1 uM by luciferase reporter gene assay. A digest of the protocol:
as §1

Test [8] concerns Yersinia pseudotuberculosis. Put plainly: Effect on T3S in Yersinia pseudotuberculosis 3 pIB29 assessed as inhibition of light emission at 5 uM by luciferase reporter gene assay. In short, it runs like this: as §1

On to `O=C(Nc1ccc(SC(F)(F)F)cc1)c1cc(I)cc(I)c1O`, for which the inhibition was 100% in test [1]; 100% in test [2]; 83% in test [3]; 100% in test [4]; 39% in test [5]; 19% in test [6]. For the same compound, the inhibition in test [7] amounted to 17%; in test [8] it was 75%.

As to `CC(=O)Oc1c(Cl)cccc1C(=O)Nc1ccc(Br)cc1`, the inhibition was 36% in test [1]; 78% in test [2]; 18% in test [3]; 99% in test [4]; 9% in test [5]; -2% in test [6]. In addition, the inhibition was 8% in test [7] and 12% in test [8].

Regarding `CC(=O)Oc1ccc(I)cc1C(=O)Nc1ccc(Br)cc1`, the inhibition stood at 100% in test [1]; 100% in test [2]; 98% in test [3]; 100% in test [4]; 94% in test [5]; 54% in test [6]. For the same compound, the inhibition in test [7] was 71%; in test [8] it was 100%.

Turning to `CC(=O)Oc1c(Cl)cc(Cl)c(Cl)c1C(=O)Nc1ccc(SC(F)(F)F)cc1`, the inhibition in test [1] was determined as 95%; in test [2] it was 89%; in test [3] it was 67%; in test [4], 92%; in test [5] it was 42%; in test [6], 5%. Besides, the inhibition was determined as 15% in test [7] and 47% in test [8].

As for `O=C(Nc1cc(Cl)ccc1F)c1cc(I)cc(I)c1O`, the inhibition was 92% in test [1]; 100% in test [2]; 53% in test [3]; 100% in test [4]; 6% in test [5]; 7% in test [6]. The results for the inhibition in test [7] and in test [8] were 2% and 19%, respectively.

For `CC(=O)Oc1ccc(Cl)cc1C(=O)Nc1ccc(Cl)c(C)c1`, the inhibition in test [1] was determined as 100%; in test [2], 100%; in test [3], 99%; in test [4], 100%; in test [5], 62%; in test [6] it was 15%. The inhibition was determined as 50% in test [7] and 91% in test [8].

As to `O=C(Nc1ccc(Cl)cc1)c1cc(I)cc(I)c1O`, the inhibition in test [1] amounted to 100%; in test [2] it was 100%; in test [3], 100%; in test [4] it was 99%; in test [5], 60%; in test [6], 15%. Further, the inhibition in test [7] worked out at 47%; in test [8] it was 95%.

As for `CC(=O)Oc1ccc(I)cc1C(=O)Nc1ccc(Cl)cc1`, the inhibition was 100% in test [1]; 100% in test [2]; 99% in test [3]; 100% in test [4]; 92% in test [5]; 58% in test [6]. For the same compound, the inhibition was 73% in test [7] and 99% in test [8].

Take `O=C(Nc1ccc(Br)cc1)c1cc(I)cc(I)c1O`: the inhibition amounted to 100% in test [1]; 100% in test [2]; 100% in test [3]; 100% in test [4]; 74% in test [5]; 36% in test [6]. Further, the inhibition is 64% in test [7] and 94% in test [8].

As to `O=C(Nc1ccc(Cl)cc1)c1cc(I)ccc1O`, the inhibition was 85% in test [1]; 80% in test [2]; 91% in test [3]; 78% in test [4]; 90% in test [5]; 55% in test [6]. For the same compound, the results for the inhibition in test [7] and in test [8] were 68% and 91%, respectively.

With `Cc1cc(NC(=O)c2cc(Cl)ccc2O)ccc1Cl`, the inhibition in test [1] came to 85%; in test [2] it was 56%; in test [3] it was 61%; in test [4] it was 75%; in test [5], 62%; in test [6], 15%. The inhibition came to 50% in test [7] and 85% in test [8].

Consider `O=C(Nc1ccc(Br)cc1)c1cccc(Cl)c1O`, for which the inhibition came to 62% in test [1]; 96% in test [2]; 24% in test [3]; 100% in test [4]; 12% in test [5]; 5% in test [6]. Further, the inhibition came out at 6% in test [7] and 12% in test [8].

`CC(=O)Oc1ccc(I)cc1C(=O)Nc1ccc(SC(F)(F)F)cc1`: the inhibition in test [1] was 74%; in test [2], 99%; in test [3], 58%; in test [4], 100%; in test [5], 80%; in test [6], 17%. Besides, the values for the inhibition in test [7] and in test [8] were 52% and 56%, respectively.

In the case of `CC(=O)Oc1c(Cl)cccc1C(=O)Nc1ccc(SC(F)(F)F)cc1`, the inhibition in test [1] is 70%; in test [2], 98%; in test [3] it was 55%; in test [4], 100%; in test [5] it was 12%; in test [6] it was -1%. Also, the inhibition in test [7] came to 6%; in test [8], 34%.

Turning to `O=C(Nc1ccc(Br)cc1)c1cc(I)ccc1O`, the inhibition was determined as 67% in test [1]; 62% in test [2]; 71% in test [3]; 60% in test [4]; 68% in test [5]; 20% in test [6]. The values for the inhibition in test [7] and in test [8] were 49% and 68%, respectively.

As for `CC(=O)Oc1c(I)cc(I)cc1C(=O)Nc1ccc(F)cc1`, the inhibition in test [1] worked out at 76%; in test [2], 86%; in test [3] it was 60%; in test [4] it was 93%; in test [5] it was 15%; in test [6], 12%. Moreover, the figures for the inhibition in test [7] and in test [8] were 6% and 31%, respectively.

`CC(=O)Oc1c(I)cc(I)cc1C(=O)Nc1ccc(Br)cc1`: the inhibition stood at 86% in test [1]; 94% in test [2]; 69% in test [3]; 95% in test [4]; 7% in test [5]; 11% in test [6]. For the same compound, the inhibition in test [7] is 8%; in test [8], 38%.

On to `CC(=O)Oc1c(I)cc(I)cc1C(=O)Nc1cc(Cl)ccc1F`, for which the inhibition in test [1] turned out to be 58%; in test [2], 89%; in test [3], 34%; in test [4] it was 95%; in test [5], 1%; in test [6], 6%. For the same compound, the inhibition in test [7] worked out at 1%; in test [8] it was 9%.

`CC(=O)Oc1c(I)cc(I)cc1C(=O)Nc1ccc(Cl)cc1`: the inhibition in test [1] amounted to 98%; in test [2] it was 99%; in test [3] it was 76%; in test [4], 99%; in test [5], 17%; in test [6], 3%. Moreover, the inhibition in test [7] came to 7%; in test [8], 54%.

What is called inhibition is the relative decrease from the control value, in per cent.
